From ChEMBL document CHEMBL1122327, “Replacement of aromatic or heteroaromatic groups in nonsteroidal antiinflammatory agents with the ferrocene group” (1983)
Activity calls are given as the source filed them. The rule behind the calls is not given here.

What was measured:
[1] = species: Homo sapiens; assay: Evaluated for the inhibition of platelet aggregation at dose of 100 uM; format: functional
Summary of the method: (§1)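 Human platelet-rich plasma from citrated blood of volunteers who had taken no drugs for at least 10 days, adjusted to 300 000 platelets/μL with platelet-poor plasma. Compound added in PEG 300, then 8 min at 37 °C and 2 min equilibration with stirring at 1200 rpm. Collagen added to trigger aggregation. Maximum rise in light transmission measured within 1–2.5 h of the blood draw; % inhibition calculated against control.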

[2] = species: Homo sapiens; assay: Evaluated for the inhibition of platelet aggregation at dose of 20 uM; format: functional; summary of the method: as §1
[3] = species: Homo sapiens; assay: Evaluated for the inhibition of serotonin release from platelets at dose of 100 uM; format: functional
Summary of the method: (§2)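 Human platelet-rich plasma at 300 000 platelets/μL, loaded with [3H]5-HT (0.5 μM final, 50 μCi/μmol) for 30 min at room temperature. Compound added in PEG 300 and incubated 10 min at 37 °C, then stirred with collagen (1.6 μL/mL final) for 5 min. Reaction stopped with EDTA and samples centrifuged. Supernatant radioactivity counted by scintillation; % inhibition calculated against vehicle-treated plasma.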

[4] = tested on: Rattus norvegicus; assay: Evaluated for the percentage inhibition by adjuvant arthritis test at a dose of 25 mg/kg administarted perorally; Inactive; format: functional, organism-based; set-up: dose 25 mg/kg
[5] = species: Homo sapiens; assay: Evaluated for the inhibition of serotonin release from platelets at dose of 20 uM; format: functional; summary of the method: as §2
[6] = tested on: Rattus norvegicus; assay: Evaluated for the percentage inhibition by adjuvant arthritis test at a dose of 100 mg/kg administarted perorally; Inactive; format: functional, organism-based; set-up: dose 100 mg/kg
[7] = tested on: Rattus norvegicus; assay: Evaluated for the percentage inhibition by adjuvant arthritis test at a dose of 50 mg/kg administarted perorally; Inactive; format: functional, organism-based; set-up: dose 50 mg/kg
[8] = tested on: Rattus norvegicus; assay: Evaluated for the percentage inhibition by adjuvant arthritis test at a dose of 50 mg/kg administarted perorally; format: functional; conditions: route oral
[9] = species: Homo sapiens; assay: percent inhibition of serotonin release from platelets at a concentration of 100 uM; format: functional
Summary of the method: (§3)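 Human platelet-rich plasma at 300 000/μL, loaded with [3H]5-HT (0.5 μM final) for 30 min at room temperature. Compound in PEG 300 incubated 10 min at 37 °C, then stirred with collagen (1.6 μL/mL final) for 5 min and stopped with EDTA. After centrifugation, supernatant radioactivity was counted by scintillation. Percent inhibition calculated against vehicle-treated plasma.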

[10] = species: Homo sapiens; assay: percent inhibition of serotonin release from platelets at a concentration of 20 uM; format: functional; summary of the method: as §3
[11] = species: Homo sapiens; assay: Percent inhibition of collagen-induced platelet aggregation at a concentration of 100 uM; format: functional
Summary of the method: (§4)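 Human platelet-rich plasma from drug-free volunteers (citrated blood, 450 g spin), adjusted to 300 000 platelets/μL with platelet-poor plasma. Compound in PEG 300 preincubated 8 min at 37 °C, then 2 min equilibration with stirring at 1200 rpm. Aggregation triggered with collagen; maximum rise in light transmission read by aggregometer. Percent inhibition calculated against control. Runs done 1–2.5 h after blood draw.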

[12] = species: Homo sapiens; assay: Percent inhibition of collagen-induced platelet aggregation at a concentration of 20 uM; format: functional; summary of the method: as §4

| Compound | inhibition [1] | inhibition [2] | inhibition [3] | inhibition [4] | inhibition [5] | inhibition [6] | inhibition [7] | inhibition in vivo at 50 mg/kg [8] | inhibition at 100 µM [9] | inhibition at 20 µM [10] | inhibition at 100 µM [11] | inhibition at 20 µM [12] |
| --- | --- | --- | --- | --- | --- | --- | --- | --- | --- | --- | --- | --- |
| 4-(3-Ferrocenoyl-cyclopenta-2,4-dienyl)-4-oxo-butyric acid | 8% | 0% | 64% | inactive | 29% |  |  |  |  |  |  |  |
| (3-Ferrocenoyl-cyclopenta-2,4-dienyl)-acetic acid | 6% | 5% | 16% |  | 0% | inactive |  |  |  |  |  |  |
| 2-[2-(3-Cyclopenta-2,4-dienylmethyl-Ferrocenoyl)-2-oxo-ethyl]-benzoic acid | 28% | 7% | 0% |  | 3% |  | inactive |  |  |  |  |  |
| calcium salt of 4-Ferrocenoyl-1-methyl-1H-pyrrole-2-acetate | 3% | 2% | 12% |  | 10% | inactive |  |  |  |  |  |  |
| O=C(O)CCC(=O)c1ccc(-c2ccccc2)cc1 [FENBUFEN] |  |  |  |  |  |  |  | 71% |  |  |  |  |
| Cc1ccc(C(=O)c2ccc(CC(=O)O)n2C)cc1 [TOLMETIN] |  |  |  |  |  |  |  | 34% | 88% | 90% | 85% | 74% |
| CC(C(=O)O)c1ccc(-c2ccccc2)c(F)c1 (stereo unspecified) [FLURBIPROFEN] |  |  |  |  |  |  |  | 55% | 90% | 86% | 89% | 88% |
| [3-(Cyclopenta-2,4-ferrocenoyl)-4-(4-methyl-benzoyl)-cyclopenta-1,3-dienyl]-acetic acid | 6% | 2% | 23% |  | 0% | inactive |  |  |  |  |  |  |
| 2-{5-[3-(4-Methyl-benzoyl)-Ferrocenoyl]-cyclopenta-1,3-dienyl}-acetamide | 15% | 4% | 34% |  | 0% | inactive |  |  |  |  |  |  |
| Methyl 5-Ferrocenoyl-1-methyl-1H-pyrrole-2-acetate | 6% | 0% | 0% |  | 3% | inactive |  |  |  |  |  |  |
| 4-Ferrocenoyl-1-methyl-1H-pyrrole-2-acetate | 27% | 20% | 60% |  | 32% |  | inactive |  |  |  |  |  |
